Where a chain is given by its changes, count along the chain named. Calls of active or inactive are those of the source. No cut-off for these calls is given here.
Legend:
[1] = tested on: T1, Alpha-crystallin B chain (Homo sapiens), P02511 [R120G]; assay: Induction of redissolving of aggregated alpha-crystallin B R120G mutant (unknown origin) at 200 uM incubated for 24 hrs by transmission-electron-microscopy
T1 sequence (whole entry): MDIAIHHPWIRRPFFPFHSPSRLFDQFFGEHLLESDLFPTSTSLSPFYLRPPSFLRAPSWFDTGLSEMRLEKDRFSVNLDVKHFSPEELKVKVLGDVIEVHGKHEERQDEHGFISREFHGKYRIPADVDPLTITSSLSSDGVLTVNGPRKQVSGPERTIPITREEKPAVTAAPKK
Method in brief: (§1)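 Pre-formed amyloid-like fibrils of mutant crystallin proteins were treated with compounds in liposomes or with a liposome vehicle. Fibrillar structures were then examined by negative-stain transmission electron microscopy.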

[2] = tested on: T2, Gamma-crystallin C (Homo sapiens), P07315 [G129C]; assay: Induction of redissolving of aggregated gamma-crystallin C G129C mutant (unknown origin) at 200 uM incubated for 24 hrs by ThT-fluorescence based assay
T2 sequence (whole entry): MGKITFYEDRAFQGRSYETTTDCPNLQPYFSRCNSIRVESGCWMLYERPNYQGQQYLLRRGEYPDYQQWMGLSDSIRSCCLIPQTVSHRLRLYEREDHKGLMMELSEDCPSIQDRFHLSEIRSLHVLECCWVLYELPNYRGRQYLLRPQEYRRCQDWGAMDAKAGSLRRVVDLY
Method in brief: (§2)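 Purified mutant crystallin proteins, pre-formed into amyloid-like fibrils, were treated with compounds delivered in liposomes, with a liposome-only vehicle control. Redissolution was read as thioflavin T (ThT) fluorescence, n = 3.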

[3] = tested on: T3, Alpha-crystallin A chain (Homo sapiens), P02489 [R116H]; assay: Induction of redissolving of aggregated alpha-crystallin A R116H mutant (unknown origin) at 200 uM incubated for 24 hrs by ThT-fluorescence based assay; method in brief: as §2
T3 sequence (whole entry): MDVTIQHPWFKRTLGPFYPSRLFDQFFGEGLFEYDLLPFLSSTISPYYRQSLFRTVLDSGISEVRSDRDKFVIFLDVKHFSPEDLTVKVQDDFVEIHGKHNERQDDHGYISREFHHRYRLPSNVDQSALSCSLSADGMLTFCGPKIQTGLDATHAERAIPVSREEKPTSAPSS

[4] = tested on: T4, Gamma-crystallin D (Homo sapiens), P07320 [W43R]; assay: Induction of redissolving of aggregated gamma-crystallin D W43R mutant (unknown origin) at 200 uM incubated for 24 hrs by ThT-fluorescence based assay; method in brief: as §2
T4 sequence (whole entry): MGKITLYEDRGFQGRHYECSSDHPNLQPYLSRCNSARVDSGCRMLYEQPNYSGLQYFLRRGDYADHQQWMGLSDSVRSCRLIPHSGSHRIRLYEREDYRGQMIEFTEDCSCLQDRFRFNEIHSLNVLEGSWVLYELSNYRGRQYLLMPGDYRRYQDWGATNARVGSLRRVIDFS

[5] = tested on: T5, Beta-crystallin B2 (Homo sapiens), P43320 [R188H]; assay: Induction of redissolving of aggregated beta-crystallin B2 R188H mutant (unknown origin) at 200 uM incubated for 24 hrs by transmission-electron-microscopy; method in brief: as §1
T5 sequence (whole entry): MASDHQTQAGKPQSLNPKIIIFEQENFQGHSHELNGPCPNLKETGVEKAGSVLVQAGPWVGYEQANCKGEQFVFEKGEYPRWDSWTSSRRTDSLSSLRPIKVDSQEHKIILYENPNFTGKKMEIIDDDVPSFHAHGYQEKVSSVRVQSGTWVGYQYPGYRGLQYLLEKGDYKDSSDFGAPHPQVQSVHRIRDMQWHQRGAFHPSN

[6] = tested on: T4, Gamma-crystallin D (Homo sapiens), P07320 [W43R]; assay: Inhibition of gamma-crystallin D W43R mutant (unknown origin)-induced cytotoxicity in human HLE-B3 cells assessed as increase in cell viability at 0.04 to 4 uM incubated for 12 hrs by CCK8 assay; format: cell-based
[7] = tested on: T6, Alpha-crystallin A chain (Homo sapiens), P02489 [Y118D]; assay: Inhibition of alpha-crystallin A Y118D mutant (unknown origin)-induced cytotoxicity in human HLE-B3 cells assessed as increase in cell viability at 0.04 to 4 uM incubated for 12 hrs by CCK8 assay; format: cell-based
T6 sequence (whole entry): T3 sequence (whole entry) with H116R, Y118D

[8] = tested on: T2, Gamma-crystallin C (Homo sapiens), P07315 [G129C]; assay: Inhibition of gamma-crystallin C G129C mutant (unknown origin)-induced cytotoxicity in human HeLa cells assessed as increase in cell viability at 0.04 to 4 uM incubated for 12 hrs by CCK8 assay; format: cell-based
[9] = tested on: T4, Gamma-crystallin D (Homo sapiens), P07320 [W43R]; assay: Inhibition of gamma-crystallin D W43R mutant (unknown origin)-induced cytotoxicity in human HeLa cells assessed as increase in cell viability at 0.04 to 4 uM incubated for 12 hrs by CCK8 assay; format: cell-based
[10] = tested on: T2, Gamma-crystallin C (Homo sapiens), P07315 [G129C]; assay: Inhibition of gamma-crystallin C G129C mutant (unknown origin)-induced cytotoxicity in human HLE-B3 cells assessed as increase in cell viability at 0.04 to 4 uM incubated for 12 hrs by CCK8 assay; format: cell-based
HeLa = assay: Increase in cell viability of human HeLa cells transfected with peGFP-N1 at 0.04 to 4 uM incubated for 12 hrs by CCK8 assay; format: functional, cell-based
[11] = tested on: T1, Alpha-crystallin B chain (Homo sapiens), P02511 [R120G]; assay: Inhibition of alpha-crystallin B R120G mutant (unknown origin)-induced cytotoxicity in human HLE-B3 cells assessed as increase in cell viability at 0.04 to 4 uM incubated for 12 hrs by CCK8 assay; format: cell-based
[12] = tested on: T7, Beta-crystallin B2 (Homo sapiens), P43320 [V187E]; assay: Inhibition of beta-crystallin B2 V187E mutant (unknown origin)-induced cytotoxicity in human HeLa cells assessed as increase in cell viability at 0.04 to 4 uM incubated for 12 hrs by CCK8 assay; format: cell-based
T7 sequence (whole entry): T5 sequence (whole entry) with V187E, H188R

[13] = tested on: T1, Alpha-crystallin B chain (Homo sapiens), P02511 [R120G]; assay: Inhibition of alpha-crystallin B R120G mutant (unknown origin)-induced cytotoxicity in human HeLa cells assessed as increase in cell viability at 0.04 to 4 uM incubated for 12 hrs by CCK8 assay; format: cell-based
[14] = tested on: T7, Beta-crystallin B2 (Homo sapiens), P43320 [V187E]; assay: Inhibition of beta-crystallin B2 V187E mutant (unknown origin)-induced cytotoxicity in human HLE-B3 cells assessed as increase in cell viability at 0.04 to 4 uM incubated for 12 hrs by CCK8 assay; format: cell-based
[15] = tested on: T6, Alpha-crystallin A chain (Homo sapiens), P02489 [Y118D]; assay: Inhibition of alpha-crystallin A Y118D mutant (unknown origin)-induced cytotoxicity in human HeLa cells assessed as increase in cell viability at 0.04 to 4 uM incubated for 12 hrs by CCK8 assay; format: cell-based
Homo sapiens = organism: Homo sapiens; assay: Increase in cell viability of human HLE-B3 cells transfected with peGFP-N1 at 0.04 to 4 uM incubated for 12 hrs by CCK8 assay; format: functional

| Compound | Activity [1] | Activity [2] | Activity [3] | Activity [4] | Activity [5] | inhibition [6] | inhibition [7] | inhibition [8] | inhibition [9] | inhibition [10] | Activity (HeLa) | inhibition [11] | inhibition [12] | inhibition [13] | inhibition [14] | inhibition [15] | Activity (Homo sapiens) |
| --- | --- | --- | --- | --- | --- | --- | --- | --- | --- | --- | --- | --- | --- | --- | --- | --- | --- |
| C[C@H](CCCC(C)(C)O)[C@H]1CC[C@@]2(C)[C@@]34CC[C@H]5C(C)(C)/C(=N/O)CC[C@]5(C)[C@]3(CC[C@]12C)O4 | inactive | inactive | inactive | inactive | inactive | – | – | – | – | – | – | – | – | – | – | – | – |
| C[C@H](CCCC(C)(C)O)[C@H]1CC[C@@]2(C)C3=C(CC[C@]12C)[C@@]1(C)CCC(=O)C(C)(C)[C@@H]1CC3 | – | – | – | – | – | Active | Active | Active | Active | Active | Active | Active | Active | Active | Active | Active | Active |
| C[C@H](CCCC(C)(C)O)[C@H]1CC[C@@]2(C)C3=CC[C@H]4C(C)(C)[C@@H](O)CC[C@]4(C)C3=CC[C@]12C | – | – | – | – | – | Active | Active | Active | Active | Active | Active | Active | Active | Active | Active | Active | Active |
| C[C@H](CCCC(C)(C)O)[C@H]1CC[C@@]2(C)C3=C(CC[C@]12C)[C@@]1(C)C[C@@H](F)[C@H](O)C(C)(C)[C@@H]1CC3 | – | – | – | – | – | Active | Active | Active | Active | Active | Active | Active | Active | Active | Active | Active | Active |
| C[C@H](CCCC(C)(C)O)[C@H]1CC[C@@]2(C)C3=C(CC[C@]12C)[C@@]1(C)C[C@@H](F)[C@@H](O)C(C)(C)[C@@H]1CC3 | – | – | – | – | – | Active | Active | Active | Active | Active | Active | Active | Active | Active | Active | Active | Active |
| C[C@H](CCCC(C)(C)O)[C@H]1CC[C@@]2(C)C3=C(CC[C@]12C)[C@@]1(C)CC[C@H](O)C(C)(C)[C@@H]1CC3 | Active | Active | Active | Active | Active | Active | Active | Active | Active | Active | Active | Active | Active | Active | Active | Active | Active |

— ChEMBL document CHEMBL4196177, “Synthesis, Evaluation, and Structure-Activity Relationship Study of Lanosterol Derivatives To Reverse Mutant-Crystallin-Induced Protein Aggregation” (J Med Chem, 2018)
